Where “and” joins values, the source holds several entries; their conditions need not be identical. Equal values may be shown once. Calls of active or inactive are those of the source.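 How the source made its calls: active means inhibitor concentration giving a fourfold drop in imipenem MIC is at most 10 µM; inactive means fourfold MIC drop needs more than 10 µM.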
How the values were obtained:
[1] = tested on: VIM-2 E. coli growth with imipenem, OD600, 18 h; experiment: imipenem potentiation in VIM-2-expressing E. coli, late-stage follow-up, MIC 4-fold reduction, powder samples (AID 624081)
Method in brief: (§1)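 Material – VIM-2-expressing E. coli · Medium – cation-adjusted Mueller-Hinton broth · Also added – imipenem in two-fold dilution series along plate columns · Dosing – compound two-fold series, checkerboard layout · Timing – aerobic incubation of at least 18 h at 37 °C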

[2] = as above; conditions: VIM-2 E. coli growth with imipenem, OD600, 18 h; measured here: max imipenem potentiation fold
Method in brief: as §1

| MIC [1] | Structure (SMILES) | fold potentiation [2] |
| --- | --- | --- |
| > 100 µM (inactive) | O=C(CN1C(=O)/C(=C/c2c(Cl)cccc2Cl)SC1=S)NC[C@@H]1CCCO1 | – |
| 12.5 µM (inactive) | Cc1c(N2C(=O)/C(=C/c3c(Cl)cccc3Cl)SC2=S)c(=O)n(-c2ccccc2)n1C | 8 |
| > 100 µM (inactive) | CCOC(=O)c1c(NC(=O)CN2C(=O)/C(=C/c3c(Cl)cccc3Cl)SC2=S)sc2c1CCCC2 | – |
| 0.781 µM | CN1CCN(NC(=O)CN2C(=O)/C(=C/c3c(Cl)ccc(C(F)(F)F)c3Cl)SC2=S)CC1 | 8 |
| > 100 µM (inactive) | CN(C)CCNC(=O)CN1C(=O)/C(=C\c2ccccc2Cl)SC1=S | – |
| 25 µM (inactive) | O=C(O)CN1C(=O)/C(=C/c2c(F)cccc2C(F)(F)F)SC1=S | 8 |
| 25 µM (inactive) | CN1CCN(NC(=O)CN2C(=O)/C(=C/c3c(F)cccc3C(F)(F)F)SC2=S)CC1 | 8 |
| 6.25 µM and 12.5 µM (inactive) | CN1CCN(NC(=O)CN2C(=O)/C(=C/c3c(Cl)cccc3Cl)SC2=S)CC1 | 8 |
| 6.2 µM | O=C(CN1C(=O)/C(=C/c2c(Cl)cccc2Cl)SC1=S)NCc1ccccn1 | 8 |
| 6.2 µM | O=C(CN1C(=O)/C(=C/c2c(Cl)cccc2Cl)SC1=S)NN1CCCCC1 | 8 |
| > 100 µM (inactive) | O=C(CN1C(=O)/C(=C/c2c(Cl)cccc2Cl)SC1=S)Nc1ccc(Cl)cn1 | – |
| 3.12 µM | O=C(CN1C(=O)/C(=C/c2c(Cl)cccc2Cl)SC1=S)Nc1cc([N+](=O)[O-])ccc1O | 8 |
| > 100 µM (inactive) | O=C(CN1C(=O)/C(=C/c2c(Cl)cccc2Cl)SC1=S)Nc1ccccn1 | – |
| 25 µM (inactive) | NC(=O)CN1C(=O)/C(=C/c2c(Cl)cccc2Cl)SC1=S | – |
| > 100 µM (inactive) | O=C(CN1C(=O)/C(=C/c2c(Cl)cccc2Cl)SC1=S)NOCc1ccccc1 | – |
| 6.2 µM | CCN(CC)OC(=O)CN1C(=O)/C(=C/c2c(Cl)cccc2Cl)SC1=S | 8 |
| > 100 µM (inactive) | Cc1cc(NC(=O)CN2C(=O)/C(=C/c3c(Cl)cccc3Cl)SC2=S)no1 | – |
| > 100 µM (inactive) | O=C(CN1C(=O)/C(=C/c2c(Cl)cccc2Cl)SC1=S)NCc1ccccc1Br | – |
| 12.5 µM (inactive) | O=C(CN1C(=O)/C(=C/c2c(Cl)ccc(Cl)c2Cl)SC1=S)NN1CCNCC1 | – |
| > 100 µM (inactive) | O=C1NC(=S)S/C1=C\c1c(Cl)cccc1Cl | – |

| MIC [1] | Structure (SMILES) | fold potentiation [2] |
| --- | --- | --- |
| > 100 µM (inactive) | O=C(CN1C(=O)/C(=C/c2c(Cl)cccc2Cl)SC1=S)Nc1ccccc1F | – |
| > 100 µM (inactive) | O=C(CN1C(=O)/C(=C/c2c(Cl)cccc2Cl)SC1=S)Nc1ccc(I)cn1 | – |
| 6.25 µM | CN1CCN(C(=O)CN2C(=O)/C(=C/c3c(Cl)ccc(Cl)c3Cl)SC2=S)CC1 | – |
| > 100 µM (inactive) | O=C(CN1C(=O)/C(=C/c2c(Cl)cccc2Cl)SC1=S)NC1CCCCC1 | – |
| 12.5 µM (inactive) | CN1CCC(NC(=O)CN2C(=O)/C(=C/c3c(Cl)cccc3Cl)SC2=S)CC1 | 8 |
| 3.12 µM | O=C(CN1C(=O)/C(=C/c2c(Cl)cccc2Cl)SC1=S)NN1CCNCC1 | 8 |
| 12.5 µM (inactive) | COC(=O)CN1C(=O)/C(=C/c2c(Cl)cccc2Cl)SC1=S | 8 |
| > 100 µM (inactive) | CN(C)CCNC(=O)CN1C(=O)/C(=C/c2ccccc2Cl)SC1=S | – |
| > 100 µM (inactive) | CN(NC(=O)CN1C(=O)/C(=C/c2c(Cl)cccc2Cl)SC1=S)c1ccc(Cl)nn1 | – |
| > 100 µM (inactive) | C=CCONC(=O)CN1C(=O)/C(=C/c2c(Cl)cccc2Cl)SC1=S | – |
| 1.56 µM | CN1CCN(NC(=O)CN2C(=O)/C(=C/c3c(C(F)(F)F)ccc(Cl)c3Cl)SC2=S)CC1 | 8 |
| > 100 µM (inactive) | CN1CCN(NC(=O)CN2C(=O)/C(=C/c3ccccc3F)SC2=S)CC1 | – |
| > 100 µM (inactive) | O=C(CN1C(=O)/C(=C/c2c(Cl)cccc2Cl)SC1=S)Nc1ccc(Br)cn1 | – |
| 12.5 µM (inactive) | CN1CCN(NC(=O)CN2C(=O)/C(=C/c3c(F)cccc3Cl)SC2=S)CC1 | – |
| 12.5 µM (inactive) | O=C(CN1C(=O)/C(=C/c2c(Cl)cccc2Cl)SC1=S)Nc1ccncc1 | 8 |
| 3.12 µM | CN1CCN(NC(=O)CN2C(=O)/C(=C/c3c(Cl)ccc(Cl)c3Cl)SC2=S)CC1 | 8 |
| > 100 µM (inactive) | COC(=O)CNC(=O)CN1C(=O)/C(=C/c2c(Cl)cccc2Cl)SC1=S | – |
| 12.5 µM (inactive) | O=C1/C(=C/c2c(Cl)cccc2Cl)SC(=S)N1Cc1ccncc1 | 8 |
| > 100 µM (inactive) | O=C(CN1C(=O)/C(=C/c2c(Cl)cccc2Cl)SC1=S)NCCc1c[nH]c2ccccc12 | – |
| > 100 µM (inactive) | COc1ccc(CNC(=O)CN2C(=O)/C(=C/c3c(Cl)cccc3Cl)SC2=S)cc1 | – |

| MIC [1] | Structure (SMILES) | fold potentiation [2] |
| --- | --- | --- |
| 12.5 µM (inactive) | CC(C)N1CCN(NC(=O)CN2C(=O)/C(=C/c3c(Cl)cccc3Cl)SC2=S)CC1 | 16 |
| 3.12 µM | O=C(CN1C(=O)/C(=C/c2c(Cl)cccc2Cl)SC1=S)Nc1cccnc1 | 8 |
| > 100 µM (inactive) | O=C(CN1C(=O)/C(=C/c2c(Cl)cccc2Cl)SC1=S)NC[C@H]1CCCO1 | – |
| 3.12 µM | O=C(CN1C(=O)/C(=C/c2c(Cl)ccc(Cl)c2Cl)SC1=S)NCc1ccccn1 | – |
| > 100 µM (inactive) | O=C(CN1C(=O)/C(=C/c2ccccc2Cl)SC1=S)NCCc1cnc[nH]1 | – |
| > 100 µM (inactive) | O=C(CN1C(=O)/C(=C/c2ccccc2Cl)SC1=S)Nc1ccc(O)cc1 | – |
| 6.2 µM | CC(C)(C)OC(=O)N1CCN(NC(=O)CN2C(=O)/C(=C/c3c(Cl)cccc3Cl)SC2=S)CC1 | 8 |
| > 100 µM (inactive) | CN(NC(=O)CN1C(=O)/C(=C/c2c(Cl)cccc2Cl)SC1=S)c1ncc(C(F)(F)F)cc1Cl | – |
| > 100 µM (inactive) | O=C(CN1C(=O)/C(=C/c2c(Cl)cccc2Cl)SC1=S)Nn1cnnc1 | – |
| > 100 µM (inactive) | C=CCNC(=O)CN1C(=O)/C(=C/c2c(Cl)cccc2Cl)SC1=S | – |
| > 100 µM (inactive) | CC(C)(C)NC(=O)CN1C(=O)/C(=C/c2c(Cl)cccc2Cl)SC1=S | – |
| 12.5 µM (inactive) | O=C(CN1C(=O)/C(=C/c2c(Cl)cccc2Cl)SC1=S)NCc1ccncc1 | – |
| 1.56 µM | CC(C)(C)OC(=O)N1CCN(NC(=O)CN2C(=O)/C(=C/c3c(Cl)ccc(Cl)c3Cl)SC2=S)CC1 | – |
| > 100 µM (inactive) | O=C(CN1C(=O)/C(=C/c2c(Cl)cccc2Cl)SC1=S)Nc1ccccc1 | – |
| 12.5 µM (inactive) | CN1CCN(C(=O)CN2C(=O)/C(=C/c3c(Cl)cccc3Cl)SC2=S)CC1 | 8 |
| 3.12 µM | O=C(O)CN1C(=O)/C(=C/c2c(Cl)cccc2Cl)SC1=S | 8 |
| 3.12 µM | Cc1cc(C)n(NC(=O)CN2C(=O)/C(=C/c3c(Cl)cccc3Cl)SC2=S)c(=O)c1 | 8 |
| 50 µM (inactive) | CN1CCN(NC(=O)CN2C(=O)/C(=C/c3ccccc3Cl)SC2=S)CC1 | – |

From PubChem BioAssay AID624081 (The Scripps Research Institute Molecular Screening Center, 2012)
